{
  "source": "paper PMC10981011",
  "about": "(Synthetic and Systems Biotechnology, 2024)",
  "key": {"[1]": {"test_system": "Mak1 (microbiome-derived acarbose kinase 1)", "assay": "In vitro reaction of Mak1", "assay_type": "in vitro ADME, human microbiome", "settings": "10 μM Mak1, 0.5 mM substrate, 2 mM ATP, 30 °C, 2 h", "procedure,_shortened": "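Mak1 expressed in E. coli Origami B (DE3) (1 mM IPTG, 16 °C, 18 h) and purified on Ni-NTA. Reactions used 100 mM Tris-HCl pH 7.0, 10 mM MgCl₂, 2 mM ATP, 10 μM Mak1 and 0.5 mM test compound. They ran at 30 °C for 2 h and were stopped with 2 volumes methanol. Control used heat-inactivated Mak1 (95 °C, 30 min). Phosphorylated product detected by LC-MS on an SB-Aq column.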"}, "[2]": {"test_system": "Apg (acarbose-preferred glucosidase)", "assay": "In vitro reaction of Apg", "assay_type": "in vitro ADME, Klebsiella grimontii TD1", "settings": "10 μM Apg, 1 mM substrate, 37 °C, 2 h"}},
  "data": [
    {"smiles": "C[C@H]1O[C@H](O[C@H]2[C@H](O)[C@@H](O)[C@@H](O[C@H]3[C@H](O)[C@@H](O)C(O)O[C@@H]3CO)O[C@@H]2CO)[C@H](O)[C@@H](O)[C@@H]1N[C@H]1C=C(CO)[C@@H](O)[C@H](O)[C@H]1O", "note": "(some centres unmarked) [Acarbose]", "values": [
      {"measurement": "Phosphorylation by Mak1 (detection of phosphorylated product)", "setting": "[1]", "result": "catalyzed the conversion of acarbose to O-7-phosphoryl-acarbose"},
      {"measurement": "Hydrolysis by Apg", "setting": "[2]", "result": "completely converted"}
    ]}
  ]
}
